The source made the active and inactive calls. No cut-off for these calls is given here.
Tests used:
[1] = Ratio of drug level in brain to plasma of Sprague-Dawley rat at 10 mg/kg, po after 4 hrs; type: ADME, organism-based; design: dose 10 mg/kg, route oral; conditions: brain and plasma, read-out: BPR
How it was run: (§1)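 Oral dosing of Sprague−Dawley rats at 10 mg/kg, compound in 20% HP-β-CD at pH 4. Brain (ng/g) and plasma (ng/mL) concentrations sampled at the indicated time; brain-to-plasma ratio calculated. Geometric mean of at least two runs ± SEM.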

[2] = target: Metabotropic glutamate receptor 8 (Homo sapiens) (UniProt O00222); assay: Agonist activity at human mGlu 8 expressed in HEK293 cells at 10 uM by Ca+2 assay; type: functional, cell-based
How it was run: (§2)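 Ca2+ assays on human mGlu1, mGlu3, mGlu5, mGlu7 or mGlu8 receptors, each expressed in HEK293 cells; compound tested at 10 μM for agonist and antagonist activity.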

[3] = test system: Rattus norvegicus; assay: Effect on sleep-wake cycle in Sprague-Dawley rat EEG model assessed as change in intermediate state at 10 mg/kg, po measured up to 20 hrs relative to control; type: functional, organism-based; design: dose 10 mg/kg
How it was run: (§3)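 Male Sprague-Dawley rats (250–300 g) implanted with EEG/EMG/EOG electrodes, 12 h light/dark cycle, n = 8 per group. Baseline 20 h recording after oral saline, then 20 h after oral 10 mg/kg or vehicle (20% CD + 2H2T). 2 s epochs scored into AW, PW, preREM, REM, lSWS, dSWS and averaged per 30 min. Latencies and transitions analysed; Wilcoxon−Mann−Whitney test vs vehicle.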

[4] = target: T1, Metabotropic glutamate receptor 7 (Homo sapiens, UniProt Q14831); assay: Antagonist activity at human mGlu 7 expressed in HEK293 cells at 10 uM by Ca+2 assay; type: functional, cell-based; how it was run: as §2
T1 sequence (Q14831 whole entry): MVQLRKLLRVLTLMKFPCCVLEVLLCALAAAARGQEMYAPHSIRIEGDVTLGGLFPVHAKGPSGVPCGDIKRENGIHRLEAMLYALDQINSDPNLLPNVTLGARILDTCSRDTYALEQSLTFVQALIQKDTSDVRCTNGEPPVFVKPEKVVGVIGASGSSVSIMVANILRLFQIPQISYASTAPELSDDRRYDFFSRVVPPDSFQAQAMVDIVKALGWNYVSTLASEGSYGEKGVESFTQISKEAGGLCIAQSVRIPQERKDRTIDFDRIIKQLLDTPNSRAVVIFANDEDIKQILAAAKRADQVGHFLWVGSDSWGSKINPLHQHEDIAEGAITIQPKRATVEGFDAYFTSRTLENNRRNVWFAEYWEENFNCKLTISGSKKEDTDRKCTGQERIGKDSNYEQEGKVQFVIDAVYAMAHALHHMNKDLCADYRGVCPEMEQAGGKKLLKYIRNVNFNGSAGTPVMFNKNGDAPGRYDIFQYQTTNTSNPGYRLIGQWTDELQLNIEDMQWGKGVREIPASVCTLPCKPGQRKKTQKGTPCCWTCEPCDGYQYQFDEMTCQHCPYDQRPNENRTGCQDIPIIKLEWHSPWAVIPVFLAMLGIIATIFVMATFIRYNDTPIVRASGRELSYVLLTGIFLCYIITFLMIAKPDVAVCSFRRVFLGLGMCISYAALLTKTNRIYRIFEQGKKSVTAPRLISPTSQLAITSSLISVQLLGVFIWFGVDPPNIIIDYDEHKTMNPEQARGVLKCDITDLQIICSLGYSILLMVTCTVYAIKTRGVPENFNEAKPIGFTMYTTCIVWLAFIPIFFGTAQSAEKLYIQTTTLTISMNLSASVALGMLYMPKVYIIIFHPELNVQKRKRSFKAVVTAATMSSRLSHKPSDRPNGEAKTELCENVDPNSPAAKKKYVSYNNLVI

[5] = Plasma concentration in Sprague-Dawley rat at 10 mg/kg, po after 1 hr; type: ADME, organism-based; design: dose 10 mg/kg, route oral
[6] = target: Metabotropic glutamate receptor 1 (Homo sapiens) (UniProt Q13255); assay: Agonist activity at human mGlu 1 expressed in HEK293 cells at 10 uM by Ca+2 assay; type: functional, cell-based; how it was run: as §2
Metabotropic glutamate receptor 1 (Homo sapiens), sequence (Q13255 19-1194 limits assumed): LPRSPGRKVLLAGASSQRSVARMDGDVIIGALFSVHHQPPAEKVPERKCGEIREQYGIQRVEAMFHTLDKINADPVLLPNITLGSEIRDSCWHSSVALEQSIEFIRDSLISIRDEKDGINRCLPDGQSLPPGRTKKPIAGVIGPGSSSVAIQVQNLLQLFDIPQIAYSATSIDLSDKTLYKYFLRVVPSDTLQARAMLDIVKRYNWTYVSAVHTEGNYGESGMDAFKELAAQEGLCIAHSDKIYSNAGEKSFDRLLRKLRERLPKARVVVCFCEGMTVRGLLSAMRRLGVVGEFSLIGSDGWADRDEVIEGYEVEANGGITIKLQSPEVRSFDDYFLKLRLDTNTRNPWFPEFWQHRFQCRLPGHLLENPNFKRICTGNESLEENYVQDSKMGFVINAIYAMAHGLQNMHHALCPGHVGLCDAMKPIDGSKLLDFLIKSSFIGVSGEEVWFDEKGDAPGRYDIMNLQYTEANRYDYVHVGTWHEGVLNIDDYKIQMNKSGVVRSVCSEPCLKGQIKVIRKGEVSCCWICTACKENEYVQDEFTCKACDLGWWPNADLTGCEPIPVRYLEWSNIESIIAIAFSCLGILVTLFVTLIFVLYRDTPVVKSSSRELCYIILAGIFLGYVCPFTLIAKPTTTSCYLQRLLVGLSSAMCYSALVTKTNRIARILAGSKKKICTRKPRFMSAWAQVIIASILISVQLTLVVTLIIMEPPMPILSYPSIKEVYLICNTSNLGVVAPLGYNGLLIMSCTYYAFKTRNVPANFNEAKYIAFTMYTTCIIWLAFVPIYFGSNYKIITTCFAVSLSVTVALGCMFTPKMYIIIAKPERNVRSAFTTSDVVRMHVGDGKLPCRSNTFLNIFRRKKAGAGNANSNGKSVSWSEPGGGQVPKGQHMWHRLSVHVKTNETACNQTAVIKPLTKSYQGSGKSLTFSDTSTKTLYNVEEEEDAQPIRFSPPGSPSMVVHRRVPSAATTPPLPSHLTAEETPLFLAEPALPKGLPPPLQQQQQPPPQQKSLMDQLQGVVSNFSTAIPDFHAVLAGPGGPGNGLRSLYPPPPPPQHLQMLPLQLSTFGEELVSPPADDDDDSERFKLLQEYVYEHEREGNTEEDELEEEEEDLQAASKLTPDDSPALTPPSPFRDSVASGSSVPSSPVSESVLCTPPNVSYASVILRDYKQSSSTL

[7] = Drug uptake in Sprague-Dawley rat brain at 10 mg/kg, po after 2 hrs; type: ADME, organism-based; design: dose 10 mg/kg, route oral; conditions: read-out: Drug uptake
[8] = Plasma concentration in Sprague-Dawley rat at 10 mg/kg, po after 2 hrs; type: ADME, organism-based; design: dose 10 mg/kg, route oral
[9] = target: Metabotropic glutamate receptor 5 (Homo sapiens) (UniProt P41594); assay: Antagonist activity at human mGlu 5 expressed in HEK293 cells at 10 uM by Ca+2 assay; type: functional, cell-based; how it was run: as §2
Metabotropic glutamate receptor 5 (Homo sapiens), sequence (P41594 21-1212 limits assumed): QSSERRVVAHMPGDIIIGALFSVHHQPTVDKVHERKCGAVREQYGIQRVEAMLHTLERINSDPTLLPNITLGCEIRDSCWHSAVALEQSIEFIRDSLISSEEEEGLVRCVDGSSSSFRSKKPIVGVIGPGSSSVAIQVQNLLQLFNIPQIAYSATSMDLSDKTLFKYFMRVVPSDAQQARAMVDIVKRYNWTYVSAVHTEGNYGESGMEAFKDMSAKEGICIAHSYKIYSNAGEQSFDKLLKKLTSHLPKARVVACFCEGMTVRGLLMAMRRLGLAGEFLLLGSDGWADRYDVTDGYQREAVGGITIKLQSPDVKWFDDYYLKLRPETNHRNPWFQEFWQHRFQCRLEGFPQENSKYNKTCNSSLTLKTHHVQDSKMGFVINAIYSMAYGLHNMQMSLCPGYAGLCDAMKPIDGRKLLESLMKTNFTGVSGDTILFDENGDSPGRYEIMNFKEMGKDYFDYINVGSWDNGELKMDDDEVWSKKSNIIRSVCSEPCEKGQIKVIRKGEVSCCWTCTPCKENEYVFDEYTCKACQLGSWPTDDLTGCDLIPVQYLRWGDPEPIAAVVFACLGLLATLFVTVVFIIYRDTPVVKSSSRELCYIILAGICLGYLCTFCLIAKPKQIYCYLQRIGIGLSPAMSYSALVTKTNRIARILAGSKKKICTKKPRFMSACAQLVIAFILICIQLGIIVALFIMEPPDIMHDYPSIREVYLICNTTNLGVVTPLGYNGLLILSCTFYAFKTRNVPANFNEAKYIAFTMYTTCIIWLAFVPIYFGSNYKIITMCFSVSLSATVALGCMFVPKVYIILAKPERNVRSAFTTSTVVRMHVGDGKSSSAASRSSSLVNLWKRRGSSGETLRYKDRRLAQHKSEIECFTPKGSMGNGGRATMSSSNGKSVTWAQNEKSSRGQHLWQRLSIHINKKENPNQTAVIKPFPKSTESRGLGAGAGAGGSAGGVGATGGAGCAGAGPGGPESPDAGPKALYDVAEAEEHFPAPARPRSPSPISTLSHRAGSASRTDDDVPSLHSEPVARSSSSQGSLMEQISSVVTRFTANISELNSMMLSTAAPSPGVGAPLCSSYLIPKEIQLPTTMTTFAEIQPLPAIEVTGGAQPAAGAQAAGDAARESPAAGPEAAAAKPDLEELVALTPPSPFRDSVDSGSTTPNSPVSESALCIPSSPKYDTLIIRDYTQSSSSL

[10] = test system: Rattus norvegicus; assay: Effect on sleep-wake cycle in Sprague-Dawley rat EEG model assessed as increase in REM sleep onset latency at 10 mg/kg, po measured up to 2 hrs relative to control; type: functional, organism-based; design: dose 10 mg/kg; how it was run: as §3
[11] = target: Metabotropic glutamate receptor 4 (Homo sapiens) (UniProt Q14833); assay: Antagonist activity at human mGlu 4 expressed in L929 cells assessed inhibition of [35S]GTPgammaS binding by liquid scintillation counting; type: functional, cell-based
Metabotropic glutamate receptor 4 (Homo sapiens), sequence (Q14833 whole entry): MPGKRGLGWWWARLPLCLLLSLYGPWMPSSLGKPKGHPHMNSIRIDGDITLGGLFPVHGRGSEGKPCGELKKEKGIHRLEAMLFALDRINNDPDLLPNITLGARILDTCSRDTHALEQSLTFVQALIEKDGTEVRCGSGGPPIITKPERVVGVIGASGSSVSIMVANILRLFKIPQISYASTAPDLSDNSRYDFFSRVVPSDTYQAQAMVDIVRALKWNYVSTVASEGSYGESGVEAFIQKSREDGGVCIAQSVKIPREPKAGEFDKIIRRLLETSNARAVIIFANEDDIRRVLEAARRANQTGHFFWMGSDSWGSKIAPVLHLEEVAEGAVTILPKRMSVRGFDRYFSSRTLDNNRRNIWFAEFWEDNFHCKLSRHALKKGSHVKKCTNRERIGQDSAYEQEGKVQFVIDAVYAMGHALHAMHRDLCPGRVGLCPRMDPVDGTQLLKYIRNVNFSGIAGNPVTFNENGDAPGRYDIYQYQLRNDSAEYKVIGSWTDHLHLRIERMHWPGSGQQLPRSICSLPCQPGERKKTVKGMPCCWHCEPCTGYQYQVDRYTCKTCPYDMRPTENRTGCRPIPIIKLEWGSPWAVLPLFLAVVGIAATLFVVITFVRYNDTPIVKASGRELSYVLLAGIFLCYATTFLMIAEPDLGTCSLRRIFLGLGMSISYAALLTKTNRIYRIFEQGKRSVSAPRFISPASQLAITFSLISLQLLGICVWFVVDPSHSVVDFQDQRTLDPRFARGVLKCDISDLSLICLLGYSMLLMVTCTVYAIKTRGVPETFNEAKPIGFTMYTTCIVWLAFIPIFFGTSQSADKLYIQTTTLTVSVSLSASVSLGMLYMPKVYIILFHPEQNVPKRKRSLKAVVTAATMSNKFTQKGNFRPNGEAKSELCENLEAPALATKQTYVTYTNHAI
How it was run: (§4)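 [35S]GTPγS functional assays on human mGlu4 or rat mGlu6 receptors expressed in L929 or CHO cells; agonist and antagonist modes tested at 10 μM.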

[12] = Cmax in Sprague-Dawley rat at 10 mg/kg, po; type: ADME, organism-based; design: dose 10 mg/kg, route oral; conditions: in vivo
How it was run: (§5)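 Male Sprague-Dawley rats given 10 mg/kg orally and/or 1.25 mg/kg intravenously; compound formulated in 20% HP-β-CD at pH 4. Cmax, tmax, AUC0−inf, t1/2, clearance and oral bioavailability F derived from plasma levels; geometric mean of at least two runs ± SEM.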

[13] = Tmax in Sprague-Dawley rat at 10 mg/kg, po; type: ADME, organism-based; design: dose 10 mg/kg, route oral; conditions: in vivo
How it was run: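 Rat pharmacokinetics in Sprague−Dawley rats: oral 10 mg/kg and intravenous 1.25 mg/kg, formulated in 20% HP-β-CD at pH 4. Plasma profiles used for Cmax, tmax, AUC0−inf and t1/2. Reported as geometric means of at least two runs ± SEM.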

[14] = target: Metabotropic glutamate receptor 3 (Homo sapiens) (UniProt Q14832); assay: Antagonist activity at human mGlu 3 expressed in HEK293 cells at 10 uM by Ca+2 assay; type: functional, cell-based; how it was run: as §2
[15] = test system: Rattus norvegicus; assay: Effect on sleep-wake cycle in Sprague-Dawley rat EEG model assessed as change in deep sleep at 10 mg/kg, po measured up to 20 hrs relative to control; type: functional, organism-based; design: dose 10 mg/kg; how it was run: as §3
[16] = target: Metabotropic glutamate receptor 6 (Rattus norvegicus) (UniProt P35349); assay: Agonist activity at rat mGlu 6 expressed in CHO cells assessed as [35S]GTPgammaS binding by liquid scintillation counting; type: functional, cell-based; how it was run: as §4
Metabotropic glutamate receptor 6 (Rattus norvegicus), sequence (P35349 whole entry): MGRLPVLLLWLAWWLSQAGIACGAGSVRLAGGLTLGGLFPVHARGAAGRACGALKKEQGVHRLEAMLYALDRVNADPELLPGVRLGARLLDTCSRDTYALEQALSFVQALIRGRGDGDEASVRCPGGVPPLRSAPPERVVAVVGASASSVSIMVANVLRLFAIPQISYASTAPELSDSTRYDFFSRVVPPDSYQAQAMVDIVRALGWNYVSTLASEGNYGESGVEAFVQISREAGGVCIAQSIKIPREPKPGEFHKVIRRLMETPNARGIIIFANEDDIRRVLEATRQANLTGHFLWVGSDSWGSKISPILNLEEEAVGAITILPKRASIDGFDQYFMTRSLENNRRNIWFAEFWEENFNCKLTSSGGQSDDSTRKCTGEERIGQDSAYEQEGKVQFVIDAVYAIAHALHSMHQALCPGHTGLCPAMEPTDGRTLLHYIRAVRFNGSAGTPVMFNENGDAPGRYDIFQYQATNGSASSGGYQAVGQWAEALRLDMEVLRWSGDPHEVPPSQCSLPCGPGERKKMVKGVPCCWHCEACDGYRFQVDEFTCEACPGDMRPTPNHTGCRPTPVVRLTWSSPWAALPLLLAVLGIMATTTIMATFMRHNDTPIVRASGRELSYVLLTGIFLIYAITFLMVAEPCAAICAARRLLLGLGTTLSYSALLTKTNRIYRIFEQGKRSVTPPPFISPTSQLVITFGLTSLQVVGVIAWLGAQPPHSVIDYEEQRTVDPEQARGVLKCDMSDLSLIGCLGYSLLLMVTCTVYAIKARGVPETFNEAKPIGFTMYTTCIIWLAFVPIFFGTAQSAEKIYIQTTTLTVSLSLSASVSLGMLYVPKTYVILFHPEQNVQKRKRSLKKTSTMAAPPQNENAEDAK

[17] = Drug uptake in Sprague-Dawley rat brain at 10 mg/kg, po after 4 hrs; type: ADME, organism-based; design: dose 10 mg/kg, route oral; conditions: read-out: Drug uptake
[18] = Plasma concentration in Sprague-Dawley rat at 10 mg/kg, po after 4 hrs; type: ADME, organism-based; design: dose 10 mg/kg, route oral; how it was run: as §1
[19] = Ratio of drug level in brain to plasma of Sprague-Dawley rat at 10 mg/kg, po after 1 hr; type: ADME, organism-based; design: dose 10 mg/kg, route oral; conditions: read-out: BPR; how it was run: as §1
[20] = target: Metabotropic glutamate receptor 6 (Rattus norvegicus) (UniProt P35349); assay: Antagonist activity at rat mGlu 6 expressed in CHO cells assessed as inhibition of [35S]GTPgammaS binding by liquid scintillation counting; type: functional, cell-based; how it was run: as §4
[21] = Metabolic stability of human liver microsomes assessed as compound metabolized at 5 uM after 15 mins; type: ADME, Microsome; conditions: read-out: Drug metabolism
How it was run: (§6)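 Test compound at 5 μM incubated 15 min with rat or human liver microsomes; read-out is percent of compound metabolized.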

[22] = Drug uptake in Sprague-Dawley rat brain at 10 mg/kg, po after 1 hr; type: ADME, organism-based; design: dose 10 mg/kg, route oral; conditions: read-out: Drug uptake
[23] = target: Metabotropic glutamate receptor 5 (Homo sapiens) (UniProt P41594); assay: Agonist activity at human mGlu 5 expressed in HEK293 cells at 10 uM by Ca+2 assay; type: functional, cell-based; how it was run: as §2
[24] = test system: Rattus norvegicus; assay: Effect on sleep-wake cycle in Sprague-Dawley rat EEG model assessed as change in passive wake at 10 mg/kg, po measured up to 20 hrs relative to control; type: functional, organism-based; design: dose 10 mg/kg; how it was run: as §3
[25] = AUC (0 to infinity) in Sprague-Dawley rat at 10 mg/kg, po; type: ADME, organism-based; design: time infinity, dose 10 mg/kg, route oral; conditions: plasma; how it was run: as §5
[26] = test system: Rattus norvegicus; assay: Effect on sleep-wake cycle in Sprague-Dawley rat EEG model assessed as change in light sleep at 10 mg/kg, po measured up to 20 hrs relative to control; type: functional, organism-based; design: dose 10 mg/kg; how it was run: as §3
[27] = target: Metabotropic glutamate receptor 3 (Homo sapiens) (UniProt Q14832); assay: Agonist activity at human mGlu 3 expressed in HEK293 cells at 10 uM by Ca+2 assay; type: functional, cell-based; how it was run: as §2
[28] = Ratio of drug level in brain to plasma of Sprague-Dawley rat at 10 mg/kg, po after 2 hrs; type: ADME, organism-based; design: dose 10 mg/kg, route oral; conditions: read-out: BPR; how it was run: as §1
[29] = target: Metabotropic glutamate receptor 1 (Homo sapiens) (UniProt Q13255); assay: Antagonist activity at human mGlu 1 expressed in HEK293 cells at 10 uM by Ca+2 assay; type: functional, cell-based; how it was run: as §2
[30] = target: Metabotropic glutamate receptor 4 (Homo sapiens) (UniProt Q14833); assay: Agonist activity at human mGlu 4 expressed in L929 cells assessed as [35S]GTPgammaS binding by liquid scintillation counting; type: functional, cell-based; how it was run: as §4
[31] = test system: Rattus norvegicus; assay: Effect on sleep-wake cycle in Sprague-Dawley rat EEG model assessed as change in transition from sleep states toward waking at 10 mg/kg, po measured up to 20 hrs relative to control; type: functional, organism-based; design: dose 10 mg/kg; how it was run: as §3
[32] = target: Metabotropic glutamate receptor 8 (Homo sapiens) (UniProt O00222); assay: Antagonist activity at human mGlu 8 expressed in HEK293 cells at 10 uM by Ca+2 assay; type: functional, cell-based; how it was run: as §2
[33] = test system: Rattus norvegicus; assay: Effect on sleep-wake cycle in Sprague-Dawley rat EEG model assessed as suppression of REM sleep at 10 mg/kg, po measured up to 2 hrs relative to control; type: functional; how it was run: as §3
[34] = target: T1, Metabotropic glutamate receptor 7; assay: Agonist activity at human mGlu 7 expressed in HEK293 cells at 10 uM by Ca+2 assay; type: functional, cell-based; how it was run: as §2
[35] = test system: Rattus norvegicus; assay: Effect on sleep-wake cycle in Sprague-Dawley rat EEG model assessed as effect on different vigilance states at 10 mg/kg, po measured up to 20 hrs relative to control; type: functional, organism-based; design: dose 10 mg/kg; how it was run: as §3
[36] = test system: Rattus norvegicus; assay: Effect on sleep-wake cycle in Sprague-Dawley rat EEG model assessed as change in active wake at 10 mg/kg, po measured up to 20 hrs relative to control; type: functional, organism-based; design: dose 10 mg/kg; how it was run: as §3
[37] = Half life in Sprague-Dawley rat at 10 mg/kg, po; type: ADME, organism-based; design: dose 10 mg/kg, route oral; conditions: in vivo; how it was run: as §5
[38] = target: Metabotropic glutamate receptor 2 (Homo sapiens, UniProt Q14416); assay: Agonist activity at human mGlu 2 expressed in CHO cells by PAM assay relative to glutamate; type: functional, cell-based
How it was run: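 The assay measured [35S]GTPγS binding to membranes from CHO cells expressing human mGluR2. Cells were butyrate-stimulated (5 mM, 24 h) before membranes were prepared. Membranes were preincubated for 30 min at 30 °C in HEPES pH 7.4 buffer (NaCl, MgCl2, 50 μM GDP) with compound (0.3 nM–50 μM, 11 concentrations) plus EC25 glutamate. [35S]GTPγS (0.1 nM final) was then added for 30 min at 30 °C. Bound label was collected by filtration and counted. Runs were done at least in triplicate with duplicate points, and a four-parameter logistic fit gave the values.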

[39] = test system: Rattus norvegicus; assay: Effect on sleep-wake cycle in Sprague-Dawley rat EEG model assessed as change in sleep variables at 10 mg/kg, po measured up to 20 hrs relative to control; type: functional, organism-based; design: dose 10 mg/kg; how it was run: as §3
[40] = Metabolic stability of Sprague-Dawley rat liver microsomes assessed as compound metabolized at 5 uM after 15 mins; type: ADME, Microsome; conditions: read-out: Drug metabolism; how it was run: as §6

FC(F)(F)Cc1cnc2c(Cl)c(-c3cc(Cl)c4[nH]ccc4c3)ccn12
Kp at 4 h [1]: 0.8
Activity [2]: inactive
Activity [3]: inactive
Activity [4]: inactive
concentration at 1 h [5]: 414 ng/mL
Activity [6]: inactive
concentration at 2 h [7]: 441 ng/g
concentration at 2 h [8]: 364 ng/mL
Activity [9]: inactive
Activity [10]: Active
Activity [11]: inactive
Cmax [12]: 534 ng/mL
Tmax [13]: 48 min
Activity [14]: inactive
Activity [15]: inactive
Activity [16]: inactive
concentration at 4 h [17]: 126 ng/g
concentration at 4 h [18]: 168 ng/mL
Kp at 1 h [19]: 1.3
Activity [20]: inactive
metabolised at 0.25 h, 5 µM [21]: 10%
concentration at 1 h [22]: 538 ng/g
Activity [23]: inactive
Activity [24]: inactive
AUC(0-inf) [25]: 1980 ng·h/mL
Activity [26]: inactive
Activity [27]: inactive
Kp at 2 h [28]: 1.2
Activity [29]: inactive
Activity [30]: inactive
Activity [31]: inactive
Activity [32]: inactive
Activity [33]: 57%
Activity [34]: inactive
Activity [35]: inactive
Activity [36]: inactive
half-life [37]: 120 min
Emax [38]: 217%
Activity [39]: inactive
metabolised at 0.25 h, 5 µM [40]: 21%

From ChEMBL document CHEMBL2150909, “Imidazo[1,2-a]pyridines: orally active positive allosteric modulators of the metabotropic glutamate 2 receptor” (J Med Chem, 2012)
